From PubChem
This is a sample that favours compounds with a hit; in the whole collection about 2.3% have one here.
SKN-1 inh: suppressors of acrylamide-induced Pgst-4::GFP reporter in worms, primary screen, SKN-1 inhibitor project, whole organism, uHTS, GFP/RFP fluorescence ratio, strain VP596 | inhibition, % at 21.8 µM | C. elegans VP596 Pgst-4::GFP/RFP ratio, 24 h | AID 624304, 2012 | hit rate 0.49% among 360,000;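 active = interference check ratio from 0.5 to 1.5 plus GFP to RFP signal ratio inhibition reaching or exceeding a fixed threshold, cut at about 30% in these data, passing the limit was not always enough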
MT1-MMP act inh: blockers of MT1-MMP proenzyme processing, primary screen, HT1080 RFP-PRO-GFP cells, GFP/RFP fluorescence; Matrix metalloproteinase-14 (Homo sapiens), P50281; hit rate 0.061% among 360,000; GFP/RFP ratio change, % at 20 µM; GFP/RFP ratio fluorescence, overnight; percent of plate control window, DMSO zero; AID 651647, 2012;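 active = GFP/RFP ratio change of at least 30% with cell ATP level not reduced by more than half and red fluorescence within 50% of control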
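Assay system: HT1080 cells carrying an RFP-PRO-GFP reporter | Dosing: Single dose of 20 µM compound, 1% DMSO final | Incubation: Cells overnight before dosing, compound overnight, 37 °C, 5% CO2 | Evaluation: GFP/RFP fluorescence ratio | Control set: DMSO and RFP-L50D-GFP cell wells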
MPTP block: mitochondrial permeability transition pore inhibitors, primary screen, biochemical, isolated mouse mitochondria, absorbance; hit rate 1.4% among 360,000; AID 602449, 2012; inhibition, % at 10 µM; Ca2+ swelling absorbance, 30 min;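 active = inhibition of 50% or more, scaled per plate between neutral and stimulator controls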
ATG4B inh: ATG4B protease inhibitors, primary screen, biochemical, fluorescence, uHTS | ATG4B cleavage of LC3-PLA2, NBD-HPC fluorescence, 1 h | inhibition, % at 8.33 µM | hit rate 0.51% among 340,000 | Cysteine protease ATG4B (Homo sapiens), Q9Y4P1 | AID 504462, 2011; in the data active = inhibition above about 40%
Target sequence (Q9Y4P1 whole entry, looked up): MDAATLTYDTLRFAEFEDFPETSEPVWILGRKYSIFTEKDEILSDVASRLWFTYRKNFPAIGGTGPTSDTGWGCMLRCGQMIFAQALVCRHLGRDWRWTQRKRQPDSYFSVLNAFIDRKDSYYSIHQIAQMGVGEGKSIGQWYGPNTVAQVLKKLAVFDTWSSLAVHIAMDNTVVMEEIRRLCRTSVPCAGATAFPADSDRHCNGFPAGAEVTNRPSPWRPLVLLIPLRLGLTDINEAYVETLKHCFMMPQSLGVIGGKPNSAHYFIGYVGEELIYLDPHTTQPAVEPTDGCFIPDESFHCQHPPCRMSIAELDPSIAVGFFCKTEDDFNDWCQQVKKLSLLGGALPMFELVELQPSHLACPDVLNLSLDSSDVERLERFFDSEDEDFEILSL
MPTP counter: fluorescence retest of MPTP screen hits in isolated mitochondria, single concentration; membrane potential, Rhodamine 123 fluorescence; hit rate 78% among 5,000; inhibition, % at 10 µM; shares compounds with MPTP block; in the data active = inhibition above about 22%
MPTP swell DR: mitochondrial permeability transition pore inhibitors, dose response, biochemical, absorbance, uHTS hits; shares compounds with MPTP block; isolated mitochondria swelling; IC50, µM; hit rate 58% among 780; AID 651561, 2012; in the data active = IC50 below about 20 µM
MPTP counter DR: fluorescent counter-screen in isolated mitochondria, dose response, counter-screen for MPTP inhibitor project, biochemical, fluorescence, uHTS hits; shares compounds with MPTP block; isolated mitochondria counterscreen, fluorescence read-out; IC50, µM; hit rate 49% among 780; in the data active = IC50 below about 80 µM
Of the large screens only hits and unclear results are named; the others gave an inactive call (follow-up assays come after a bar, where shown).

CCCOC(=O)c1ccc(Oc2coc3c(CN(CC)CC)c(O)ccc3c2=O)cc1	none
Cc1nn(-c2ccccc2)c2nc(C(Cl)(Cl)Cl)[nH]c(=O)c12	MPTP block 68 | MPTP counter 57
CCOC(=O)c1[nH]c(C)c(C(=O)OCC)c1C	none
Cn1c(=O)n(C)c2cc(S(=O)(=O)NCCc3ccccc3)ccc21	MPTP block 59.2 | MPTP counter 23.8
Cc1nn(C)c(Cl)c1NC(=O)OCc1ccc(Cl)cc1Cl	MPTP block 87 | MPTP counter 92
Cc1ccc(S(=O)(=O)Nc2ccccc2CNc2ccc(Br)cn2)cc1	MPTP block 68 | MPTP counter 70
O=C(Nc1ccccc1)c1ccc(Cn2cc(C(F)(F)F)ccc2=O)cc1	none
COc1ccccc1C(=O)NNC1=C(C(=O)C(F)(F)F)CCC1	none
CCCCNC(=O)C1(C)CCN1C(=O)c1ccc(OC)c(C(F)(F)F)c1 (stereo unspecified)	none (no result: ATG4B inh)
CCOC(=O)c1ccc(NC(=O)CCc2nc(-c3ccccc3)no2)cc1	MPTP block 62 | MPTP counter 69
Cc1ccccc1NS(=O)(=O)c1cc(C(=O)Nc2cccc([N+](=O)[O-])c2)ccc1C	MPTP block 98 | MPTP counter 78
O=C1c2ccccc2C(=O)N1CC1=CCS(=O)(=O)C1	none
CCOC(=O)c1c(C(F)(F)C(F)(F)C(F)(F)C(F)(F)F)n[nH]c1C	MPTP block 73 | MPTP counter 78
CCCCn1c(N)c(-c2nc3ccccc3s2)c2c([N+](=O)[O-])nn(CC)c(=O)c21	MPTP block 92 | MPTP counter inactive | MPTP swell DR 20 | MPTP counter DR 18
Cc1cc(CN2CCCC(C(=O)Nc3cccc(-n4cccn4)c3)C2)cc(C)c1O (stereo unspecified)	MPTP block 70 | MPTP counter 85
Cn1cc(CN2CCCC(C(=O)Nc3cccc(-n4cccn4)c3)C2)cn1 (stereo unspecified)	none
CCn1c(CN2CCOCC2)nnc1SCC(=O)Nc1ccccc1Cl	none
CCCCCCCCCCS(=O)(=O)N/N=C/c1ccccc1OC	none
Oc1ccc(-c2cnc3ccccc3n2)cc1	none (no result: MT1-MMP act inh)
COc1ccc(C2(C(=O)NCCc3ccccc3)CCCC2)cc1OC	none
Cc1ccc(O)c(-c2cc(C(F)(F)F)[nH]n2)c1	MPTP block 63 | MPTP counter 67
CCCCn1c(NC(=O)CC)c(C#N)c2nc3ccccc3nc21	none
COCC1CCCCN1C(=O)c1cc(COc2ccc3ncccc3c2)on1 (stereo unspecified)	MPTP block 100 | MPTP counter 101
O=C(N/N=C/c1cc(Cl)cc([N+](=O)[O-])c1O)c1ccccc1NS(=O)(=O)c1cccs1	MPTP block 83.7 | MPTP counter 26.1
COc1ccccc1C(=O)Nc1cc(Cl)ccc1O	MPTP block 67 | MPTP counter 36
Cc1ccccc1CCN(C(=O)c1csnn1)C(C(=O)NC1CCCC1)c1ccco1 (stereo unspecified)	none
Cc1cc(C)cc(Oc2nc(C(F)(F)F)nc3ccccc23)c1	MPTP block 80 | MPTP counter inactive | MPTP swell DR inactive | MPTP counter DR 78
CCCCCCCC1CC(CSC(=N)N)OC1=O (stereo unspecified)	MPTP block 97 | MPTP counter inactive | MPTP swell DR 6.3 | MPTP counter DR 52
OC1(c2ccc3ccccc3c2)CCN(Cc2ccccc2)C1 (stereo unspecified)	MPTP block 55 | MPTP counter inactive | MPTP swell DR inactive | MPTP counter DR inactive
CSc1nc2ccc(NS(=O)(=O)c3ccc4c(c3)OCCO4)cc2s1	MPTP block 55 | MPTP counter 101
CC1(C)CC(=O)C2=C(C1)N=C1c3ccccc3C(=O)C1C2c1ccc(Cl)cc1 (stereo unspecified)	MPTP block 98 | MPTP counter inactive
Cc1cc(Cl)n2c(nc3cc(F)c(F)cc32)c1C#N	MPTP block 95 | MPTP counter 91
CCC(O)(CC)C(=O)N/N=C/c1cc(Br)cc(Br)c1O	MPTP block 83 (no result: MT1-MMP act inh) | MPTP counter 46
COc1ccc(CN(C)Cc2nc(Cc3cccc(F)c3)no2)c2cccnc12	MPTP block 73 | MPTP counter 83
Cc1c(NC(=S)NC(=O)c2sc3ccccc3c2Cl)cccc1C(=O)O	none
CCN(CC(=O)NC1CCS(=O)(=O)C1)C(=O)c1cc(OC)c(OC)c(OC)c1 (stereo unspecified)	none
O=C(c1coc2ccccc2c1=O)N1CCN(c2cccc(C(F)(F)F)c2)CC1	none
N/C(=N\S(=O)(=O)c1cc(C(F)(F)F)cc(C(F)(F)F)c1)c1ccc(Cl)cc1	MPTP block 83 | MPTP counter 88
Oc1c(Cl)cc(Cl)cc1/C=N/Nc1ncc(Br)cn1	none
CC(NC(=S)NC1CCC(C(C)(C)C)CC1)c1ccccc1 (stereo unspecified)	MPTP block 55.3 | MPTP counter 87.0
CCOC(=O)C1(CCOc2ccccc2)CCN(Cc2ccc(NC(C)=O)cc2)CC1	none
OC(COc1ccc(CNCCc2ccc(C(F)(F)F)cc2)cc1)CN1CCCCC1 (stereo unspecified)	MPTP block 67 | MPTP counter inactive
CCOC(=O)c1c(/N=C/c2cc(C)ccc2O)sc2c1CCN(C)C2	MPTP block 85 | MPTP counter inactive | MPTP swell DR inactive | MPTP counter DR 76
O=C(NNC1=C(C(=O)C(F)(F)F)CCC1)c1ccc(Br)cc1	MPTP block 93 | MPTP counter 75
COc1ccc(S(=O)(=O)Nc2ccc(CC#N)cc2)cc1	none
C=CCNC(=O)c1c[nH]c2ccc(S(=O)(=O)N(C)c3ccc(OCC)cc3)cc2c1=O	none
CC1CN(S(=O)(=O)c2cccc(C(=O)OC/C(O)=C(\C#N)c3nc4ccccc4[nH]3)c2)CC(C)O1 (stereo unspecified)	none
O=C(CC1CCCC1)N1CCN(S(=O)(=O)c2cccc(Br)c2)CC1	none (no result: ATG4B inh)
CC(=O)COc1ncnc2c(Cl)cc(Cl)cc12	none
CC1CCCCC1NC(=O)COc1ccccc1C#N (stereo unspecified)	none
Cc1ccc(OC(C)C(=O)N=Nc2c(O)[nH]c3ccc([N+](=O)[O-])cc23)cc1 (stereo unspecified)	MPTP block 73 | MPTP counter 68
C[C@H](O)[C@@H]1C(=O)N2CCc3ccc(N4CCN(C)CC4)cc3[C@@H]2C[C@@H]1N(C)C(=O)c1ccco1	none (no result: ATG4B inh)
